Assay results reported in ChEMBL document CHEMBL1156295, “In vitro and in vivo photocytotoxicity of boron dipyrromethene derivatives for photodynamic therapy” (J Med Chem, 2010).

Columns and labels:
HSC-2 [1] = assay: Induction of apoptosis in human HSC2 cells irradiated with 4.1 J/cm^2 broad spectrum light assessed as apoptotic cells at 0.5 uM after 16 hrs of irradiation by annexin V-FITC staining; type: functional
Summary of the method: (§1)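 HSC-2 cells at 50% confluency in dishes, treated 2 h, then irradiated (4.1 J/cm2 broad spectrum) or kept dark. At intervals, floating and trypsinized cells pooled, washed in cold PBS, resuspended at 1 × 10^6 cells/mL in binding buffer. Stained 15 min in the dark at room temperature with annexin V-FITC and propidium iodide. 1 × 10^4 cells read by flow cytometry (FL1, FL3).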

HSC-2 [2] = assay: Induction of apoptosis in human HSC2 cells in dark assessed as viable cells at 0.5 uM after 4 hrs of irradiation by annexin V-FITC staining; type: functional; conditions: HSC-2, light or radiation study, read-out: Activity; summary of the method: as §1
HSC-2 [3] = assay: Induction of apoptosis in human HSC2 cells in dark assessed as apoptotic cells at 0.5 uM after 24 hrs by annexin V-FITC staining; type: functional; summary of the method: as §1
[4] = Cellular uptake in human HSC2 cells assessed as intracellular localization in to nuclear membrane at 100 nM by spinning disk confocal microscopy; type: ADME, cell-based; conditions: hsc-2, 0.1 µM
Summary of the method: (§2)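 HSC-2 cells grown on glass coverslips, co-incubated at room temperature for 15–30 min with compound plus probe: ER-Tracker 100 nM, LysoTracker 500 nM or Rh123 100 nM. Rinsed in PBS. XY sections at 0.2 μm imaged; excitation 330–385 nm for ER/Lyso probes, 460–490 nm for Rh123, 520–550 nm for photosensitizer.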

HL-60 = assay: Cytotoxicity against human HL60 cells after 24 hrs by MTT assay; type: functional, cell-based; conditions: HL-60, 24 h
Summary of the method: (§3)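 HL60 at 15000 cells/well; HSC-2 and HK1 at 3000 cells/well, adhered overnight; phenol-red-free medium with 10% FBS. Compound tested at 0.001–100.0 μM from DMSO stock; controls 0.01% DMSO. After 2 h, irradiated with broad-spectrum light at 6.8 mW/cm2, or dark. After 24 h, MTT 4 h at 37 °C, formazan in DMSO, A570. Three determinations, mean ± SD.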

HSC-2 [5] = assay: Phototoxicity against human HSC2 cells irradiated with 4.1 J/cm^2 broad spectrum light treated 2 hrs before irradiation measured after 24 hrs by MTT assay; type: functional, cell-based; conditions: HSC-2, light or radiation study; summary of the method: as §3
[6] = Phototoxicity against human HK1 cells irradiated with 4.1 J/cm^2 broad spectrum light treated 2 hrs before irradiation measured after 24 hrs by MTT assay; type: functional, cell-based; conditions: HK-1, light or radiation study; summary of the method: as §3
[7] = Cytotoxicity against human HK1 cells after 24 hrs by MTT assay; type: functional, cell-based; conditions: HK-1, 24 h; summary of the method: as §3
[8] = Cellular uptake in human HSC2 cells assessed as intracellular localization in to endoplasmic reticulum labeled with ER-tracker blue-white DPX dye at 100 nM by spinning disk confocal microscopy; type: ADME, cell-based; conditions: hsc-2, 0.1 µM; summary of the method: as §2
[9] = Cellular uptake in human HSC2 cells assessed as intracellular localization in to lysosome labeled with lyso-tracker DND22 dye at 100 nM by spinning disk confocal microscopy; type: ADME, cell-based; conditions: hsc-2, 0.1 µM; summary of the method: as §2
HSC-2 [10] = assay: Cell cycle arrest in human HSC2 cells irradiated with 4.1 J/cm^2 broad spectrum light assessed as accumulation at G2/M phase at 0.25 uM after 2 hrs by flow cytometry relative to control; type: functional
Summary of the method: (§4)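 HSC-2 cells given compound for 2 h, then irradiated with broad-spectrum light (or kept dark). Floating plus trypsinized adherent cells collected at set times after irradiation. Fixed in 70% ice-cold ethanol overnight at 4 °C, then stained 30 min with 20 μg/mL RNase A and 1 μM SYTOX Green. 1 × 10^4 cells read by flow cytometry (488 nm laser, FL1 530/30).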

HSC-2 [11] = assay: Cell cycle arrest in human HSC2 cells irradiated with 4.1 J/cm^2 broad spectrum light assessed as accumulation at G2/M phase at 0.25 uM after 4 hrs by flow cytometry relative to control; type: functional; summary of the method: as §4
HSC-2 [12] = assay: Cell cycle arrest in human HSC2 cells irradiated with 4.1 J/cm^2 broad spectrum light assessed as accumulation at G2/M phase at 0.25 uM after 6 hrs by flow cytometry relative to control; type: functional; summary of the method: as §4
HSC-2 [13] = assay: Cell cycle arrest in human HSC2 cells irradiated with 4.1 J/cm^2 broad spectrum light assessed as accumulation at G2/M phase at 0.25 uM after 8 hrs by flow cytometry relative to control; type: functional; summary of the method: as §4
HSC-2 [14] = assay: Cell cycle arrest in human HSC2 cells irradiated with 4.1 J/cm^2 broad spectrum light assessed as accumulation at G2/M phase at 0.25 uM after 12 hrs by flow cytometry relative to control; type: functional; summary of the method: as §4
HSC-2 [15] = assay: Cell cycle arrest in human HSC2 cells irradiated with 4.1 J/cm^2 broad spectrum light assessed as accumulation at G1 phase at 0.25 uM after 2 hrs by flow cytometry relative to control; type: functional; summary of the method: as §4
HSC-2 [16] = assay: Cell cycle arrest in human HSC2 cells irradiated with 4.1 J/cm^2 broad spectrum light assessed as accumulation at G1 phase at 0.25 uM after 4 hrs by flow cytometry relative to control; type: functional; summary of the method: as §4
HSC-2 [17] = assay: Cell cycle arrest in human HSC2 cells irradiated with 4.1 J/cm^2 broad spectrum light assessed as accumulation at G1 phase at 0.25 uM after 8 hrs by flow cytometry relative to control; type: functional; summary of the method: as §4
HSC-2 [18] = assay: Cell cycle arrest in human HSC2 cells in dark assessed as accumulation at G1 phase at 0.25 uM after 12 hrs by flow cytometry relative to control; type: functional; summary of the method: as §4
HSC-2 [19] = assay: Cell cycle arrest in human HSC2 cells irradiated with 4.1 J/cm^2 broad spectrum light assessed as accumulation at sub-G1 phase at 0.25 uM after 2 hrs by flow cytometry relative to control; type: functional; summary of the method: as §4
HSC-2 [20] = assay: Cell cycle arrest in human HSC2 cells irradiated with 4.1 J/cm^2 broad spectrum light assessed as accumulation at sub-G1 phase at 0.25 uM after 4 hrs by flow cytometry relative to control; type: functional; summary of the method: as §4
HSC-2 [21] = assay: Cell cycle arrest in human HSC2 cells irradiated with 4.1 J/cm^2 broad spectrum light assessed as accumulation at sub-G1 phase at 0.25 uM after 6 hrs by flow cytometry relative to control; type: functional; summary of the method: as §4
HSC-2 [22] = assay: Cell cycle arrest in human HSC2 cells irradiated with 4.1 J/cm^2 broad spectrum light assessed as accumulation at sub-G1 phase at 0.25 uM after 8 hrs by flow cytometry relative to control; type: functional; summary of the method: as §4
HSC-2 [23] = assay: Cell cycle arrest in human HSC2 cells irradiated with 4.1 J/cm^2 broad spectrum light assessed as accumulation at sub-G1 phase at 0.25 uM after 12 hrs by flow cytometry relative to control; type: functional; summary of the method: as §4
HSC-2 [24] = assay: Cell cycle arrest in human HSC2 cells in dark assessed as accumulation at sub-G1 phase at 0.25 uM after 12 hrs by flow cytometry relative to control; type: functional; summary of the method: as §4
HSC-2 [25] = assay: Induction of apoptosis in human HSC2 cells irradiated with 4.1 J/cm^2 broad spectrum light assessed as viable cells at 0.5 uM after 4 hrs of irradiation by annexin V-FITC staining; type: functional; conditions: HSC-2, light or radiation study, read-out: Activity; summary of the method: as §1
HSC-2 [26] = assay: Induction of apoptosis in human HSC2 cells irradiated with 4.1 J/cm^2 broad spectrum light assessed as apoptotic cells at 0.5 uM after 12 hrs of irradiation by annexin V-FITC staining; type: functional; summary of the method: as §1
HSC-2 [27] = assay: Induction of apoptosis in human HSC2 cells irradiated with 4.1 J/cm^2 broad spectrum light assessed as viable cells at 0.5 uM after 16 hrs of irradiation by annexin V-FITC staining; type: functional; conditions: HSC-2, light or radiation study, read-out: Activity; summary of the method: as §1

**Q.** With `CC1=C(I)C(C)=[N+]2C1=C(CCC(=O)O)c1c(C)c(I)c(C)n1[B-]2(F)F` as the molecule, how does the Activity (HSC-2 [1]) read?
**A.** 47.4%

**Q.** What about the viability at 0.5 µM (HSC-2 [2]) of the same molecule?
**A.** 97%

**Q.** And the Activity (HSC-2 [3])?
**A.** 3%

**Q.** What about the Activity [4] of the same molecule?
**A.** Not Active

**Q.** And the IC50 (HL-60)?
**A.** > 100000 nM

**Q.** What about the IC50 (HSC-2 [5]) of the same molecule?
**A.** 100 nM

**Q.** And the IC50 [6]?
**A.** 570 nM

**Q.** And the IC50 [7]?
**A.** 55800 nM

**Q.** And the Drug uptake [8]?
**A.** Active

**Q.** What about the Drug uptake [9] of the same molecule?
**A.** Active

**Q.** And the Activity (HSC-2 [10])?
**A.** 39.8%

**Q.** And the Activity (HSC-2 [11])?
**A.** 48.4%

**Q.** And the Activity (HSC-2 [12])?
**A.** 55.5%

**Q.** What about the Activity (HSC-2 [13]) of the same molecule?
**A.** 48.8%

**Q.** What about the Activity (HSC-2 [14]) of the same molecule?
**A.** 26%

**Q.** And the Activity (HSC-2 [15])?
**A.** 46.3%

**Q.** And the Activity (HSC-2 [16])?
**A.** 33.8%

**Q.** What about the Activity (HSC-2 [17]) of the same molecule?
**A.** 30.3%

**Q.** What about the Activity (HSC-2 [18]) of the same molecule?
**A.** 55.2%

**Q.** And the Activity (HSC-2 [19])?
**A.** 3.7%

**Q.** What about the Activity (HSC-2 [20]) of the same molecule?
**A.** 3.7%

**Q.** What about the Activity (HSC-2 [21]) of the same molecule?
**A.** 3.9%

**Q.** And the Activity (HSC-2 [22])?
**A.** 4.4%

**Q.** And the Activity (HSC-2 [23])?
**A.** 10.6%

**Q.** What about the Activity (HSC-2 [24]) of the same molecule?
**A.** 3.8%

**Q.** What about the viability at 0.5 µM (HSC-2 [25]) of the same molecule?
**A.** 91.3%

**Q.** What about the Activity (HSC-2 [26]) of the same molecule?
**A.** 20.7%

**Q.** And the viability at 0.5 µM (HSC-2 [27])?
**A.** 52.6%
